Assay results reported in ChEMBL document CHEMBL1124215, “Improved delivery through biological membranes. 26. Design, synthesis, and pharmacological activity of a novel chemical delivery system for beta-adrenergic blocking agents” (1988).

Assays:
Oryctolagus cuniculus [1] = experiment: Effect on IOP of rabbits 5 hr after administration (1%); format: functional
Oryctolagus cuniculus [2] = experiment: Effect on IOP of rabbits 3h after administration (1%); format: functional
How it was run: (§1)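 IOP was read by pneumatonometer in unrestrained, unanesthetized rabbits after local propacaine drops. Drug was given as a 1% or 2.5% solution in pH 7.4 buffer or saline to both eyes, at least four rabbits per group; controls (at least three) received carrier only. Readings were taken at 30 and 60 min and at 2, 3, 4, 6 and 8 h. Values are mean ± SE; Student's t test.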

Oryctolagus cuniculus [3] = experiment: Effect on IOP of rabbits 30 mins after administration (1%); format: functional; how it was run: as §1
Oryctolagus cuniculus [4] = experiment: Effect on IOP of rabbits 2 hr after administration (1%); format: functional; how it was run: as §1
Oryctolagus cuniculus [5] = experiment: Effect on IOP of rabbits 4 hr after administration (1%); format: functional; how it was run: as §1
Oryctolagus cuniculus [6] = experiment: Effect on IOP of rabbits 1 hr after administration (1%); format: functional; how it was run: as §1
Oryctolagus cuniculus [7] = experiment: Percentage change of IOP in rabbits after 6 hr administration (1%) of compound; format: functional
How it was run: (§2)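 Rabbits received 1% or 2.5% drug solution in pH 7.4 buffer or saline in both eyes, at least four per group. A control group of at least three rabbits received carrier only. IOP was read by pneumatonometer in unrestrained, unanesthetized animals after one drop of 0.5% propacaine diluted 1:2 with saline. Readings were taken at 30 and 60 min and at 2–8 h. Values are mean ± SE, with significance by Student's t test.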

Oryctolagus cuniculus [8] = experiment: Percentage change of IOP in rabbits after 0 min administration (1%) of compound; format: functional; how it was run: as §1
Oryctolagus cuniculus [9] = experiment: Percentage change of IOP in rabbits after 5 hr administration (1%) of compound; format: functional; how it was run: as §2
Oryctolagus cuniculus [10] = experiment: Percentage change of IOP in rabbits after 1 hr administration (1%) of compound; format: functional; how it was run: as §1
Oryctolagus cuniculus [11] = experiment: Effect on IOP of rabbits 0 min after administration (1%); format: functional; how it was run: as §1
Oryctolagus cuniculus [12] = experiment: Percentage change of IOP in rabbits after 2 hr administration (1%) of compound; format: functional; how it was run: as §1
Oryctolagus cuniculus [13] = experiment: Effect on IOP of rabbits 6 hr after administration (1%); format: functional; how it was run: as §1
Oryctolagus cuniculus [14] = experiment: Percentage change of IOP in rabbits after 3h administration (1%) of compound; format: functional; how it was run: as §2
Oryctolagus cuniculus [15] = experiment: Percentage change of IOP in rabbits after 4 hr administration (1%) of compound; format: functional; how it was run: as §2
Oryctolagus cuniculus [16] = experiment: Percentage change of IOP in rabbits after 8 hr administration (1%) of compound; format: functional; how it was run: as §2
Oryctolagus cuniculus [17] = experiment: Percentage change of IOP in rabbits after 30 min administration (1%) of compound; format: functional; how it was run: as §2
Oryctolagus cuniculus [18] = experiment: Concentration of propranolone oxime in iris-ciliary body of rabbit after 30 min administration of compound; format: functional, organism-based
How it was run: (§3)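 Adult male New Zealand albino rabbits (2.5–3.5 kg), at least four per time point. 100 µL of a 1% solution in saline was instilled topically into both eyes. Animals were killed at 30, 60 or 120 min. Cornea and iris-ciliary body were homogenized in methanol to 10% homogenates and deproteinized by centrifugation. Aqueous humor was analysed undiluted. HPLC was calibrated against spiked control-rabbit tissue. Values are mean ± SE, µg/g.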

Oryctolagus cuniculus [19] = experiment: Effect on IOP of rabbits 4 hr after administration (2.5%); format: functional; how it was run: as §1
Oryctolagus cuniculus [20] = experiment: Effect on IOP of rabbits 8 hr min after administration (1%); format: functional; how it was run: as §1
Oryctolagus cuniculus [21] = experiment: Percentage change of IOP in rabbits after 60 min administration (1%) of compound; format: functional; how it was run: as §2
Oryctolagus cuniculus [22] = experiment: Effect on IOP of rabbits 3h after administration (2.5%); format: functional; how it was run: as §1
Oryctolagus cuniculus [23] = experiment: Concentration of propranolone oxime in cornea of rabbit after 30 min administration of compound; format: functional, organism-based; how it was run: as §3
Oryctolagus cuniculus [24] = experiment: Concentration of propranolone oxime in aqueous humor of rabbit after 60 min administration of compound; format: functional, organism-based; details: Aqueous humor of eyeball; how it was run: as §3
Oryctolagus cuniculus [25] = experiment: Concentration of propranolone oxime in cornea of rabbit after 60 min administration of compound; format: functional, organism-based; how it was run: as §3
Oryctolagus cuniculus [26] = experiment: Percentage change of IOP in rabbits after 3h administration (2.5%) of compound; format: functional; how it was run: as §2
Oryctolagus cuniculus [27] = experiment: Concentration in aqueous humor of rabbit after 60 min administration of compound; format: functional, organism-based; details: Aqueous humor of eyeball; how it was run: as §3
Oryctolagus cuniculus [28] = experiment: Effect on IOP of rabbits 60 mins after administration (1%); format: functional; how it was run: as §1
Oryctolagus cuniculus [29] = experiment: Concentration in iris -ciliary body of rabbit after 60 min administration of compound; format: functional, organism-based; how it was run: as §3
Oryctolagus cuniculus [30] = experiment: Concentration in cornea of rabbit after 30 min administration of compound; format: functional, organism-based; how it was run: as §3
Oryctolagus cuniculus [31] = experiment: Percentage change of IOP in rabbits after 60 min administration (2.5%) of compound; format: functional; how it was run: as §2
Oryctolagus cuniculus [32] = experiment: Effect on IOP of rabbits 60 mins after administration (2.5%); format: functional; how it was run: as §1
Oryctolagus cuniculus [33] = experiment: Percentage change of IOP in rabbits after 8 hr administration (2.5%) of compound; format: functional; how it was run: as §2
Oryctolagus cuniculus [34] = experiment: Percentage change of IOP in rabbits after 6 hr administration (2.5%) of compound; format: functional; how it was run: as §2
Oryctolagus cuniculus [35] = experiment: Effect on IOP of rabbits 6 hr min after administration (2.5%); format: functional; how it was run: as §1
Oryctolagus cuniculus [36] = experiment: Percentage change of IOP in rabbits after 0 min administration (2.5%) of compound; format: functional; how it was run: as §1
Oryctolagus cuniculus [37] = experiment: Effect on IOP of rabbits 2hmin after administration (2.5%); format: functional; how it was run: as §1
Oryctolagus cuniculus [38] = experiment: Percentage change of IOP in rabbits after 2 hr administration (2.5%) of compound; format: functional; how it was run: as §1
Oryctolagus cuniculus [39] = experiment: Percentage change of IOP in rabbits after 30 min administration (2.5%) of compound; format: functional; how it was run: as §2
Oryctolagus cuniculus [40] = experiment: Effect on IOP of rabbits 0 min after administration (2.5%); format: functional; how it was run: as §1
Oryctolagus cuniculus [41] = experiment: Percentage change of IOP in rabbits after 4 hr administration (2.5%) of compound; format: functional; how it was run: as §2
Oryctolagus cuniculus [42] = experiment: Concentration in cornea of rabbit after 60 min administration of compound; format: functional, organism-based; how it was run: as §3
Oryctolagus cuniculus [43] = experiment: Effect on IOP of rabbits 8 hr min after administration (2.5%); format: functional; how it was run: as §1
Oryctolagus cuniculus [44] = experiment: Concentration in iris -ciliary body of rabbit after 30 min administration of compound; format: functional, organism-based; how it was run: as §3
Oryctolagus cuniculus [45] = experiment: Concentration in cornea of rabbit after 120 min administration of compound; format: functional, organism-based; how it was run: as §3
Oryctolagus cuniculus [46] = experiment: Effect on IOP of rabbits 30 mins after administration (2.5%); format: functional; how it was run: as §1
Oryctolagus cuniculus [47] = experiment: Concentration in iris-ciliary body of rabbit after 120 min administration of compound; format: functional, organism-based; how it was run: as §3
Oryctolagus cuniculus [48] = experiment: Concentration of propranolone oxime in aqueous humor of rabbit after 30 min administration of compound; format: functional, organism-based; details: Aqueous humor of eyeball; how it was run: as §3
Oryctolagus cuniculus [49] = experiment: Effect on IOP of rabbits 6 hr min after administration (1%); format: functional; how it was run: as §1

## CC(C)(C)NC[C@H](O)COc1nsnc1N1CCOCC1 (stereo in doubt; 1b) [TIMOLOL]
Oryctolagus cuniculus [1]
  IOP: 24.25 mmHg
Oryctolagus cuniculus [2]
  IOP: 25 mmHg
Oryctolagus cuniculus [3]
  IOP: 26 mmHg
Oryctolagus cuniculus [4]
  IOP: 27.21 mmHg
Oryctolagus cuniculus [5]
  IOP: 24.88 mmHg
Oryctolagus cuniculus [6]
  IOP: 27.25 mmHg
Oryctolagus cuniculus [7]
  Change: 12.4%
Oryctolagus cuniculus [8]
  Change: 0%
Oryctolagus cuniculus [9]
  Change: 16.9%
Oryctolagus cuniculus [10]
  Change: 6.65%
Oryctolagus cuniculus [11]
  IOP: 29.19 mmHg
Oryctolagus cuniculus [12]
  Change: 6.78%
Oryctolagus cuniculus [13]
  IOP: 25.58 mmHg
Oryctolagus cuniculus [14]
  Change: 14.3%
Oryctolagus cuniculus [15]
  Change: 14.8%
Oryctolagus cuniculus [16]
  Change: >9.8%
Oryctolagus cuniculus [17]
  Change: >-10.93%

## CC(C)NC/C(COc1cccc2ccccc12)=N\O
Oryctolagus cuniculus [18]
  Concentration: 7.8 µg/g
Oryctolagus cuniculus [19]
  IOP: 20.4 mmHg
Oryctolagus cuniculus [20]
  IOP: 27.9 mmHg
Oryctolagus cuniculus [21]
  Change: >-11.51%
Oryctolagus cuniculus [22]
  IOP: 21.2 mmHg
Oryctolagus cuniculus [2]
  IOP: 23.3 mmHg
Oryctolagus cuniculus [23]
  Concentration: 23.8 µg/g
Oryctolagus cuniculus [3]
  IOP: 26.9 mmHg
Oryctolagus cuniculus [24]
  Concentration: 0.8 µg/g
Oryctolagus cuniculus [4]
  IOP: 23.4 mmHg
Oryctolagus cuniculus [25]
  Concentration: 16.4 µg/g
Oryctolagus cuniculus [26]
  Change: >-18.46%
Oryctolagus cuniculus [5]
  IOP: 22.2 mmHg
Oryctolagus cuniculus [27]
  Concentration: 0.7 µg/g
Oryctolagus cuniculus [28]
  IOP: 24 mmHg
Oryctolagus cuniculus [7]
  Change: -7.08%
Oryctolagus cuniculus [29]
  Concentration: 1.8 µg/g
Oryctolagus cuniculus [8]
  Change: 0%
Oryctolagus cuniculus [30]
  Concentration: 1.7 µg/g
Oryctolagus cuniculus [31]
  Change: -10%
Oryctolagus cuniculus [32]
  IOP: 23.4 mmHg
Oryctolagus cuniculus [33]
  Change: -0.77%
Oryctolagus cuniculus [34]
  Change: >-9.23%
Oryctolagus cuniculus [35]
  IOP: 23.6 mmHg
Oryctolagus cuniculus [36]
  Change: 0%
Oryctolagus cuniculus [37]
  IOP: 22.6 mmHg
Oryctolagus cuniculus [38]
  Change: -13.08%
Oryctolagus cuniculus [39]
  Change: 1.92%
Oryctolagus cuniculus [11]
  IOP: 27.8 mmHg
Oryctolagus cuniculus [40]
  IOP: 26 mmHg
Oryctolagus cuniculus [41]
  Change: -21.5%
Oryctolagus cuniculus [12]
  Change: -15.8%
Oryctolagus cuniculus [42]
  Concentration: 1.1 µg/g
Oryctolagus cuniculus [43]
  IOP: 25.8 mmHg
Oryctolagus cuniculus [44]
  Concentration: 2.1 µg/g
Oryctolagus cuniculus [45]
  Concentration: 1.1 µg/g
Oryctolagus cuniculus [46]
  IOP: 26.5 mmHg
Oryctolagus cuniculus [14]
  Change: -16.2%
Oryctolagus cuniculus [15]
  Change: -20.1%
Oryctolagus cuniculus [47]
  Concentration: 0.4 µg/g
Oryctolagus cuniculus [48]
  Concentration: 0.8 µg/g
Oryctolagus cuniculus [16]
  Change: 0.5%
Oryctolagus cuniculus [49]
  IOP: 25.8 mmHg
Oryctolagus cuniculus [17]
  Change: -3.23%
